The text below walks through data of ChEMBL document CHEMBL3352141, “Carboline- and phenothiazine-derivated heterocycles as potent SIGMA-1 protein ligands” (Eur J Med Chem, 2015).

A word on the Ki: it is a measure of affinity in units of concentration, obtained from inhibition or displacement. For orientation: IC50 means the concentration at which inhibition is half-maximal.

A short description of experiment [1]: Selectivity index, ratio of IC50 for human SH-SY5Y cells to Ki for human sigma 1 receptor in human Jurkat cell membranes.
Experiment [2] concerns the target Sigma non-opioid intracellular receptor 1 (Homo sapiens, UniProt Q99720). Nature of the experiment: Displacement of [3H](+)-pentazocine from human sigma 1 receptor in human Jurkat cell membranes incubated for 2 hrs by liquid scintillation counting. Background: Loss of bound radioactivity is the signal in a displacement assay; it reports binding, not function.
Experiment [3] is described as follows: Displacement of [3H]-DTG from human sigma 2 receptor in human Jurkat cell membranes incubated for 1 hr by liquid scintillation counting. In short, it runs like this: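 Competition binding on Jurkat cell membranes (10–20 µg protein per tube) with 25 nM [3H]-DTG, plus (+)-pentazocine to saturate sigma-1 sites, across a range of test concentrations. Incubation was 1 h at room temperature in 5 mM Tris/HCl, pH 7.4. Bound ligand was separated by rapid GF/B filtration with ice-cold NaCl washes and counted by liquid scintillation. Nonspecific binding was measured under similar conditions.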

Experiment [4] can be described thus: Cytotoxicity against human SH-SY5Y cells after 72 hrs by MTT assay. The format is cell-based. In short, it runs like this: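 SH-SY5Y neuroblastoma cells were grown in DMEM with 2 mM L-glutamine, streptomycin, 100 IU/mL penicillin, 1 mM non-essential amino acids and 10% heat-inactivated FBS at 37 °C under 5% CO2. Cells were seeded at 2000 per well and serum-starved 24 h, then exposed to a concentration series in <0.1% DMSO. Viability was read by colorimetric MTT. IC50 is the mean of 2–3 independent experiments.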
For orientation: Tetrazolium assays rely on reduction of a dye to a coloured formazan, in cell work by metabolically active cells.

Experiment [5] relates to Jurkat. The experiment in a line: Selectivity index, ratio of Ki for human sigma 2 receptor in human Jurkat cell membranes to Ki for human sigma 1 receptor in human Jurkat cell membranes. It is filed as cell-based. In short, it runs like this:
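The ratio divides sigma-2 Ki by sigma-1 Ki, both measured on Jurkat membranes. Sigma-2 used 25 nM [3H]-DTG with (+)-pentazocine masking, 1 h at room temperature. Sigma-1 used 15 nM [3H](+)-pentazocine, 2 h at 37 °C. Both assays ran in 5 mM Tris/HCl, pH 7.4, with filtration and scintillation read-out.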

Experiment [6] is described as follows: Displacement of [3H]-DTG from rat cerebral cortex membrane sigma 2 receptor incubated for 1 hr by liquid scintillation counting. The format is tissue-based.
Experiment [7] concerns Jurkat. The experiment in a line: Selectivity index, ratio of Ki for sigma 2 receptor in rat cerebral cortex membranes to Ki for human sigma 1 receptor in human Jurkat cell membranes. The format is cell-based.

Sequence of Sigma non-opioid intracellular receptor 1 (Q99720 whole entry): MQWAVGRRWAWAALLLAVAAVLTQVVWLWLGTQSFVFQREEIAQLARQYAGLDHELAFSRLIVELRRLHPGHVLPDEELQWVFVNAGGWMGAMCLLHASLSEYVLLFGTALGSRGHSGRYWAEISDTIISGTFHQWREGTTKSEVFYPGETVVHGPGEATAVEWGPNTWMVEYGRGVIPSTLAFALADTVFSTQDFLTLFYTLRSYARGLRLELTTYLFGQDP

On to `c1ccc(C2c3[nH]c4ccccc4c3CCN2CCCN2Cc3ccccc3C2)cc1` (stereo unspecified), for which the “Selectivity Index” value in experiment [1] came to 2179. The values for the Ki in experiment [2] and in experiment [3] were 8.4 nM and 110 nM, respectively. In addition, the IC50 in experiment [4] came out at 18300 nM. Moreover, the Ratio Ki with Jurkat [5] is 13.

As to `CN(CCCN1CCc2c([nH]c3ccccc23)C1)CCc1ccccc1`, the “Selectivity Index” value in experiment [1] was 1611. The values for the Ki in experiment [2] and in experiment [3] were 7.2 nM and 91 nM, respectively. Further, 11600 nM corresponded to half-maximal inhibition in experiment [4] (IC50). Besides, in the experiment on Jurkat [5], the Ratio Ki turned out to be 13.

With `c1ccc2c(c1)CN(CCCN1CCc3oc4ccccc4c3C1)C2`, the “Selectivity Index” value in experiment [1] was determined as 7173. The Ki is 11 nM in experiment [2] and 9.9 nM in experiment [3]. The IC50 in experiment [4] worked out at 78900 nM. Further, the Ratio Ki in the experiment with Jurkat [5] stood at 0.9.

With `CN(CCCN1CCc2c([nH]c3ccccc23)C1c1ccccc1)CCc1ccccc1` (stereo unspecified), in experiment [1], the “Selectivity Index” value amounted to 1073. Besides, the Ki is 11 nM in experiment [2] and 93 nM in experiment [3]. Moreover, half-maximal inhibition in experiment [4] (IC50) was put at 11800 nM. The Ratio Ki in the experiment on Jurkat [5] was 8.

As for `c1ccc2c3c([nH]c2c1)CN(CCCN1CCCC1)CC3`, the “Selectivity Index” value in experiment [1] is less than 160. Besides, the Ki is greater than 200 nM in experiment [2] and greater than 400 nM in experiment [3]. Moreover, in experiment [4], inhibition was half-maximal at 32900 nM (IC50).

The compound `O=C(CCCN1CCC(O)(c2ccc(Cl)cc2)CC1)c1ccc(F)cc1` [HALOPERIDOL] returned a Ki in experiment [3] of 175 nM.

For `CN(CCCN1c2ccccc2Sc2ccccc21)Cc1ccccc1`, the “Selectivity Index” value in experiment [1] was determined as 611. Also, the Ki in experiment [2] amounted to 28 nM; in experiment [3], 280 nM. The compound further registered an IC50 in experiment [4] of 17100 nM. Besides, the Ratio Ki in the experiment with Jurkat [5] is 10.

For `CN(CCCN1CCc2oc3ccccc3c2C1)CCc1ccccc1`, the “Selectivity Index” value in experiment [1] came out at 10160. The values for the Ki in experiment [2] and in experiment [3] were 2.5 nM and 78 nM, respectively. The compound further displayed an IC50 in experiment [4] of 25400 nM. For the same compound, in the experiment with Jurkat [5], the Ratio Ki was found to be 31.

Regarding `O=C1C2Cc3ccccc3CN2C(=O)N1CCCN1Cc2ccccc2C1` (stereo unspecified), the Ki in experiment [2] came out at 5.3 nM; in experiment [3], 416 nM; in experiment [6] it was 416 nM. The Ratio Ki was determined as 78 in the experiment on Jurkat [7] and 103 in the experiment with Jurkat [5].

For `CN(CCCN1c2ccccc2Oc2ccccc21)Cc1ccccc1`, the “Selectivity Index” value in experiment [1] was less than 350. The Ki in experiment [2] was greater than 200 nM; in experiment [3], 180 nM. Besides, in experiment [4], 71900 nM corresponded to half-maximal inhibition (IC50). For the same compound, in the experiment on Jurkat [5], the Ratio Ki is less than 1.

In the case of `c1ccc2c(c1)CN(CCCN1c3ccccc3Sc3ccccc31)C2`, the “Selectivity Index” value in experiment [1] is 6942. The figures for the Ki in experiment [2] and in experiment [3] were 12 nM and 94 nM, respectively. Half-maximal inhibition in experiment [4] (IC50) required 83300 nM. In addition, the Ratio Ki in the experiment on Jurkat [5] amounted to 8.

On to `CN(CCCn1c(=O)oc2cc3c(cc21)C(c1ccccc1)CC3=O)Cc1ccccc1` (stereo unspecified), for which the “Selectivity Index” value in experiment [1] is listed as greater than 1389. Moreover, the Ki in experiment [2] turned out to be 72 nM; in experiment [3] it was 180 nM. In experiment [4], this compound came in with an IC50 greater than 100000 nM. For the same compound, the Ratio Ki in the experiment with Jurkat [5] stood at 2.5.

For `CN(CCCN1CCc2c([nH]c3ccccc23)C1)Cc1ccccc1`, the “Selectivity Index” value in experiment [1] is reported as 3177. Moreover, the Ki in experiment [2] amounted to 6.2 nM; in experiment [3] it was 15 nM. In addition, the IC50 in experiment [4] amounted to 19700 nM. The Ratio Ki in the experiment on Jurkat [5] amounted to 2.4.

With `c1ccc2c(c1)CN(CCCN1CCc3c([nH]c4ccccc34)C1)C2`, the “Selectivity Index” value in experiment [1] is 3112. In addition, the Ki turned out to be 8 nM in experiment [2] and 110 nM in experiment [3]. Further, the IC50 in experiment [4] was determined as 24900 nM. In addition, the Ratio Ki in the experiment on Jurkat [5] is 14.

Regarding `CN(CCCN1CCc2[nH]c3ccccc3c2C1)CCc1ccccc1`, in experiment [1], the “Selectivity Index” value worked out at 3018. The Ki in experiment [2] was found to be 11 nM; in experiment [3], 200 nM. In addition, the IC50 in experiment [4] is 33200 nM. The Ratio Ki in the experiment with Jurkat [5] amounted to 18.

Take `CN(CCCN1CCc2[nH]c3ccccc3c2C1)Cc1ccccc1`: in experiment [1], the “Selectivity Index” value is reported as 939. The Ki in experiment [2] came to 18 nM; in experiment [3], 130 nM. Also, in experiment [4], the IC50 was 16900 nM. The Ratio Ki in the experiment on Jurkat [5] was found to be 7.

As to `CN(CCCN1C(=O)[C@@H]2Cc3ccccc3CN2C1=O)Cc1ccccc1`, the Ki in experiment [3] and in experiment [6] was 496 nM in each case. In experiment [4], the IC50 was greater than 100000 nM.

On to `CN(CCCN1C(=O)[C@H]2Cc3ccccc3CN2C1=O)Cc1ccccc1`, for which the Ki in experiment [3] and in experiment [6] was 764 nM throughout. Besides, the IC50 in experiment [4] was 19500 nM.

For `CN(CCCN1CCc2oc3ccccc3c2C1)Cc1ccccc1`, the “Selectivity Index” value in experiment [1] was 34450. Also, the Ki in experiment [2] was 2 nM; in experiment [3] it was less than 10 nM. For the same compound, inhibition in experiment [4] was half-maximal at 68900 nM (IC50). Besides, the Ratio Ki in the experiment on Jurkat [5] was less than 5.

Consider `CN(CCCN1CCc2c([nH]c3ccccc23)C1c1ccccc1)Cc1ccccc1` (stereo unspecified), for which, in experiment [1], the “Selectivity Index” value came to 2163. The Ki in experiment [2] is 4.3 nM; in experiment [3] it was 100 nM. The same compound displayed an IC50 in experiment [4] of 9300 nM. In addition, the Ratio Ki in the experiment on Jurkat [5] turned out to be 23.

Turning to `c1ccc2c(c1)CN(CCCN1CCc3[nH]c4ccccc4c3C1)C2`, the “Selectivity Index” value in experiment [1] was 694. For the same compound, the Ki in experiment [2] came out at 72 nM; in experiment [3], 180 nM. This compound also yielded an IC50 in experiment [4] of 50000 nM. The Ratio Ki with Jurkat [5] amounted to 2.5.

For the compound `c1ccc2c(c1)CN(CCCN1c3ccccc3Oc3ccccc31)C2`, in experiment [1], the “Selectivity Index” value is recorded as less than 55. Moreover, the Ki was greater than 200 nM in experiment [2] and 140 nM in experiment [3]. In experiment [4], this compound displayed an IC50 of 11000 nM. The Ratio Ki in the experiment with Jurkat [5] was less than 1.

As to `CN(CCCN1c2ccccc2Oc2ccccc21)CCc1ccccc1`, the “Selectivity Index” value in experiment [1] came to 2606. Also, the Ki was found to be 18 nM in experiment [2] and 80 nM in experiment [3]. 46900 nM corresponded to half-maximal inhibition in experiment [4] (IC50). Also, the Ratio Ki with Jurkat [5] amounted to 4.

On to `c1ccc(C2c3[nH]c4ccccc4c3CCN2CCCN2CCCC2)cc1` (stereo unspecified), for which, in experiment [1], the “Selectivity Index” value amounted to 1328. For the same compound, the values for the Ki in experiment [2] and in experiment [3] were 36 nM and 310 nM, respectively. In addition, the midpoint of inhibition in experiment [4], the IC50, lay at 47800 nM. Also, the Ratio Ki with Jurkat [5] stood at 9.

Regarding `CN(CCCN1c2ccccc2Sc2ccccc21)CCc1ccccc1`, the “Selectivity Index” value in experiment [1] was 782. The Ki was found to be 11 nM in experiment [2] and 310 nM in experiment [3]. The same compound returned an IC50 in experiment [4] of 8600 nM. The Ratio Ki in the experiment on Jurkat [5] stood at 28.

For the compound `CN(CCCn1c(=O)oc2cc3c(cc21)C(c1ccc(Cl)cc1)CC3=O)Cc1ccccc1` (stereo unspecified), in experiment [1], the “Selectivity Index” value worked out at 31. The Ki in experiment [2] is 160 nM; in experiment [3], 50 nM. Besides, the IC50 in experiment [4] was found to be 5000 nM. Moreover, the Ratio Ki with Jurkat [5] was 0.3.
